Here are results for 3 compounds from PMC4527528 (Chemistry & biology, 2015).

Series [1] concerns the target T1, PPT1 (Homo sapiens, UniProt P50897).
T1 sequence (P50897 28-306): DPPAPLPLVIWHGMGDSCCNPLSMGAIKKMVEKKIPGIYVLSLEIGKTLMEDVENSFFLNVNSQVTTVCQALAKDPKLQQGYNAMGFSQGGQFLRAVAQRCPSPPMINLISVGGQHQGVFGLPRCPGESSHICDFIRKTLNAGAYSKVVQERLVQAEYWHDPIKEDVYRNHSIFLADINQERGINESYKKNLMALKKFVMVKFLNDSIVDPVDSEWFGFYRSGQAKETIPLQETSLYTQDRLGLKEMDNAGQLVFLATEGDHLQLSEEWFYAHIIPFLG
Kind of series: In situ competitive ABPP. The settings on record: transfected HEK293T cells. It counts as cell-based. An outline of the steps:
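HEK293T cells transiently transfected with human PPT1 are grown to confluency in DMEM plus serum. Treated in fresh medium with test compound or DMSO, 4 h, 37 °C, 5% CO2. Washed, sonicated in PBS, and lysates labelled with the ABC45 click probe. Rhodamine-azide added by CuAAC; PNGaseF deglycosylation for the blockade test; SDS-PAGE and in-gel fluorescence.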

Series [2] has as its target T2, ABHD4 (Homo sapiens, UniProt Q8TB40).
T2 sequence (Q8TB40 1-342): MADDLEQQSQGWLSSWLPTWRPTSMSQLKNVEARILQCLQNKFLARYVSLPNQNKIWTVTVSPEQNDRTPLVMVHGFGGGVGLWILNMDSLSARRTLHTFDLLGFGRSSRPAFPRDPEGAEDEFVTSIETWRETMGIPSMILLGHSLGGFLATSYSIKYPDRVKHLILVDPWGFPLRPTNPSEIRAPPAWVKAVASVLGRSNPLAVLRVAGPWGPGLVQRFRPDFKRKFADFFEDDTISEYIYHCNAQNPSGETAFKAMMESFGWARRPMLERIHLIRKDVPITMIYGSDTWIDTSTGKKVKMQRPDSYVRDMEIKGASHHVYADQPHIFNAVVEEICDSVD
Kind of series: ABPP-SILAC, in situ treatment of PC3 cells. As to conditions: 4 h, FP-biotin probe. The class given is cell-based. An outline of the steps: (§1)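 Heavy-isotope PC3 cells (RPMI plus serum, grown to confluency) get fresh medium with test compound; light cells get DMSO. Incubated 4 h at 37 °C, 5% CO2, then PBS-washed and sonicated in PBS. Proteomes (2 mg/mL) labelled with FP-biotin (2.5 µM, 1 h) or ABC45 (5 µM, 1 h), then CuAAC to biotin-azide. Heavy and light combined, streptavidin-enriched, trypsin-digested on bead, analysed by LC-MS/MS; SILAC ratios; two independent experiments.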

The target of series [3] is T2, ABHD4. Kind of series: Gel-based competitive ABPP. It counts as biochemical. The settings on record: combined transfected HEK293T lysate.
In series [4] the target is T3, ABHD3 (Homo sapiens, UniProt Q8WU67).
T3 sequence (Q8WU67 1-409): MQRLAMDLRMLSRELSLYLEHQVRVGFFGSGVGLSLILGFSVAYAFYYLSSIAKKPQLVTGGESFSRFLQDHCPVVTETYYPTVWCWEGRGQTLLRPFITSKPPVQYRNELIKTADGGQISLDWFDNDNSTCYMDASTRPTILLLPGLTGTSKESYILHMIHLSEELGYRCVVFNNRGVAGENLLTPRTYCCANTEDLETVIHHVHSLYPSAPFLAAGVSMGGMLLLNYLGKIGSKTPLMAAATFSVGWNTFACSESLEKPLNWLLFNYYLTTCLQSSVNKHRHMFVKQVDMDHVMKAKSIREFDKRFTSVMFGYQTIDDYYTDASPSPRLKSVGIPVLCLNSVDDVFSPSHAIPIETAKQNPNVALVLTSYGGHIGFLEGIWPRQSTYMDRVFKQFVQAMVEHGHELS
The series can be described thus: ABPP-SILAC, in situ treatment of PC3 cells. The settings on record: 4 h, FP-biotin probe. The class given is cell-based. Put shortly:
as §1

Series [5] addresses T1, PPT1. Kind of series: ABPP-SILAC with ABC45 probe, in situ treatment of PC3 cells. The class given is cell-based. The settings on record: 1 µM, 4 h, ABC45 probe (5 µM, 1 h). Put shortly:
as §1

Series [6] concerns the target T4, endogenous PPT1 (Homo sapiens, UniProt P50897).
T4 sequence (P50897 28-306): T1 sequence (P50897 28-306)
The series can be described thus: MU-6S-Palm-βD-Glc substrate assay after in situ treatment of PC3 cells. The class given is cell-based. As to conditions: 500 nM, 4 h. An outline of the steps:
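PC3 cells (RPMI plus serum, confluent) treated in situ with test compound or DMSO for 4 h at 37 °C, 5% CO2, then washed and sonicated in PBS. Lysate PPT1 activity measured with MU-6S-Palm-βD-Glc: thioester hydrolysis, then sweet almond β-glucosidase releases 4-methylumbelliferone, read by fluorescence. Activity compared with DMSO controls; three independent experiments.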

Series [7] addresses T2, ABHD4. The class given is biochemical. The settings on record: in vitro, lysates from ABHD4-transfected HEK293T cells.
Series [8] concerns serine hydrolases. The series can be described thus: ABPP-SILAC serine hydrolase selectivity profile in PC3 cells. It counts as cell-based, human. The settings on record: PC3 cells in situ, 1 or 0.1 µM, 4 h; ABHD6 and CPVL. Put shortly: as §1
Series [9] in a line: Cytotoxicity. It counts as cell-based. The settings on record: read-out: cell toxicity IC50.
Series [10] has as its target T5, PPT1 (Mus musculus, UniProt O88531).
T5 sequence (O88531 28-306): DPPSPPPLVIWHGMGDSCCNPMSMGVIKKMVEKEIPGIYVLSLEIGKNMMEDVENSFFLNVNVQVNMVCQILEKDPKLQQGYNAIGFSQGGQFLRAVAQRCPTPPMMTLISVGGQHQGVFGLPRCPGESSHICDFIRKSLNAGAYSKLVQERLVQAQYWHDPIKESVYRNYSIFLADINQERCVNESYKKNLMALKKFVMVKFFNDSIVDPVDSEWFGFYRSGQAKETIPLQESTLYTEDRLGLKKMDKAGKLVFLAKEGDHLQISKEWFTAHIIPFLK
Kind of series: In vivo gel-based ABPP of mouse tissues. As to conditions: C57BL6 mice, intraperitoneal, 4 h, central and peripheral tissues. Put shortly: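 C57Bl/6 mice dosed intraperitoneally across 1–40 mg/kg in saline/ethanol/emulphor 18:1:1 (v/v/v), or vehicle. After 4 h, isoflurane anaesthesia, cervical dislocation and tissue harvest. Tissue proteomes (1 mg/mL) labelled with ABC45 (1 µM, 60 min) and rhodamine-azide by CuAAC, PNGaseF-treated after labelling, resolved by SDS-PAGE and scanned for fluorescence.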

On to `COc1ccc(N2CCN(C(=O)ON3C(=O)C4CN(Cc5ccc(Oc6ccccc6)cc5)CCN4C3=O)CC2)cc1` (centres unmarked) [ABC34], for which the “blockade of ABC45 reactivity of recombinant human PPT1” value in series [1] (5 µM, 4 h) is listed as “blocked”. For the same compound, the “inhibition of ABHD4” value in [2] (1 µM) is given as “completely inhibited”. Moreover, the “preference for ABHD4 over ABHD3” value in series [3] was “preferentially inhibited ABHD4 over ABHD3”. Besides, the “inhibition of ABHD3” value in [4] (1 µM) is listed as ~ 80%. The “inhibition of PPT1” value in series [5] is “more than 90%”.
`COc1ccc(N2CCN(C(=O)ON3C(=O)C4CN(CC5CCN(Cc6ccccc6)CC5)CCN4C3=O)CC2)cc1` (centres unmarked) [ABC44]: the “in situ inhibition of hPPT1” value in [1] (200 nM) is given as “complete inhibition”. For the same compound, in series [6], the “4-MU-6S-Palm-βD-Glc hydrolysis activity compared to DMSO-treated control cells” value was “substantial reductions” and the “reduction in endogenous PPT1 activity” value turned out to be 90%. Further, the “effect on NAPE hydrolysis activity of ABHD4” value in [7] is given as “neither ABC44 (17) nor the LYPLA1/2 inhibitor JJH254 (7) altered”. For the same compound, in [8], the “cross-reactive serine hydrolase activities” value is “two of the >40 quantified SH activities”. Moreover, the IC50 (usually the concentration that gives 50% inhibition) in series [9] is more than 50 µM. For the same compound, in series [10], the “dose producing near-complete blockade of PPT1” value lay in the range of 1 to 5 mg/kg.
`O=C(ON1C(=O)C2CN(Cc3ccc(Oc4ccccc4)cc3)CCN2C1=O)N1CCC(c2ccccc2)CC1` (centres unmarked) [ABC47]: the “inhibition of ABHD4” value in series [2] (0.5 µM) is “inhibit both ABHD3 and ABHD4”. The “inhibition of ABHD3” value in series [4] (0.5 µM) is “inhibit both ABHD3 and ABHD4”.
